Many of the other results were omitted from the sample, so hits are more common in it than they were.
MPTP inh: blocks calcium-induced mitochondrial swelling; isolated mouse mitochondria, Ca2+ swelling absorbance, 30 min; inhibition, % at 10 µM; 360,000 tested, 1.4% active; AID 602449;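 active = inhibition of 50% or more, scaled per plate between neutral and stimulator controls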;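 also: 0% = DMSO wells given calcium and 100% = 1 mM EGTA wells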
L major viab: reduces viability of Leishmania major promastigotes. resazurin fluorescence viability. inhibition, % at 10 µM. 200,000 tested, 9% active. AID 1063; in the data active = inhibition above about 50%;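 also: promastigotes grown with compound for 44 hours at 28 °C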
T cruzi inh: blocks replication of Trypanosoma cruzi | T. cruzi beta-gal in NIH3T3, luminescence, 90 h | inhibition, % (no concentration beside the values) | 300,000 tested, 1.4% active | AID 1885;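 active = mean inhibition across valid replicates above about 55%, limit read from the data; inconclusive = mean below that limit but half or more replicates reach it; inactive = mean below it, under half of replicates reach it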;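 also: signal also drops with host cell toxicity which is not excluded here; 0% = plate median of DMSO wells and 100% = zero luminescence signal; higher percent means less beta-gal luminescence so fewer parasites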
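System – NIH/3T3 host cells with β-galactosidase reporter T. cruzi · Doses – single 50 nL compound addition per well in DMSO · Reagent – 5000 T. cruzi trypomastigotes/well · Medium – Low-serum DMEM with 2% FBS · Timing – ≥90 h infection period, 3 h prior cell attachment · Evaluation – parasite load inhibition, % · Technique – GalScreen luminescence, 60 min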
Lipid droplet: hepatic lipid droplet formation modulation; AID 1656; inhibition, % at 6.5 µM; 240,000 tested, 0.4% active; AML12 mouse hepatocytes, oleate lipid droplets, BODIPY imaging;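 active = lipid droplet intensity inhibited by at least 50%, with more than 500 cells counted; inconclusive = wells with under 300 cells, treated as cytotoxic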
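Assay system: AML12 hepatocytes (mouse) / Also added: 100 µM oleic acid challenge / Times: overnight treatment with compound plus oleate / Detection: high-content imaging of BODIPY-stained droplets and DAPI nuclei / Evaluation: % inhibition of lipid droplet signal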
DTT redox prof: compounds producing H2O2 with reducing agent – biochemical, NIH compound library profiling, artefact control for MLSCN library redox annotation, primary screen. AID 878. activation, % at 10 µM. DTT-dependent redox cycling H2O2, phenol red/HRP absorbance; 100% = 100 µM peroxide control, 0% = buffer. 200,000 tested, 0.03% active;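 active = activation of at least 50% relative to the plate's high and low controls in the primary single-dose screen; inactive = activation below 50%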;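 also: compound incubated with DTT at 0.8 mM final as the reducing agent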
* hit, by the source's call; ? = inconclusive; / = no result shown.

SMILES | MPTP inh | L major viab | T cruzi inh | Lipid droplet | DTT redox prof
CCOC(=O)C1(Cc2cccc(OC)c2)CCN(Cc2cnc(C)s2)CC1 | 30 | 48 | 17 | -12 | -1
Cc1ccc(C)c2[nH]c(=O)c(C(c3nnnn3C(C)(C)C)N3CC=C(c4ccc(F)cc4)CC3)cc12 (centres undefined) | 2 | 97* | / | -14 | 0
Cn1c(SCC(=O)N2CCc3ccccc3C2)nnc1-c1ccncc1 | 1 | 0 | 0 | -50 | 0
COc1ccccc1/C=C(/C(=O)OCC(N)=O)c1ccccc1 | 2 | 62* | -8 | 4 | /
Clc1cc(Br)ccc1OCCN1CCOCC1 | -1 | 93* | -13 | 2 | 0
COc1ccccc1Nc1nc2nonc2nc1N1CCCCC1C (centres undefined) | 4 | 91* | 15 | -3 | 0
CC(=O)N1c2ccc(S(=O)(=O)N3CCCC3)cc2CC1C(=O)NCc1ccccc1F (centres undefined) | -3 | / | 11 | -1 | /
CCOc1ccc(NC(=S)N2CCN(S(=O)(=O)c3ccc(OC)cc3)CC2)cc1 | 0 | / | -1 | -2 | /
Nc1c(C(=O)c2ccccc2)sc2nsc(SCCN3CCCC3)c12 | 6 | / | 55* | -4 | /
COc1nc(OC)nc(N2CCCCCC2)n1 | 1 | -3 | -8 | -20 | 1
CC(Oc1ccc(Cl)cc1Cl)C(=O)Nc1ccc(OCC(=O)O)cc1 (centres undefined) | -4 | -2 | -3 | -2 | 1
CCCCNC(=S)N(C)/N=C/c1sc(N2CCCCC2)nc1-c1cccs1 | / | 96* | 52 | 7 | 2
Cc1cc(C)c2[nH]c(=O)c(CN(CC3CCCO3)C(=O)c3cnccn3)cc2c1 (centres undefined) | -1 | 4 | -3 | / | 2
CCOP(=O)(OCC)C(Nc1cccc(C(F)(F)F)c1)c1ccc(Br)cc1 (centres undefined) | / | 99* | 24 | 48 | 0
O=C(COC(=O)Cn1cc(C(F)(F)F)ccc1=O)NCc1ccccc1 | -1 | / | / | / | /
COc1cccc(CN2CCN(Cc3cc(OC)c(OC)cc3OC)CC2)c1 | 0 | / | 28 | -1 | /
N=c1n(Cc2ccccc2)c2ccccc2n1Cc1ccccc1 | 12 | 99* | -6 | -42 | 0
O=C(Nc1cccc(NC(=O)c2ncn[nH]2)c1)c1cccc(Cl)c1 | 0 | 100* | 42 | 16 | -1
Cc1sc(-n2c(C)cc(/C=N/n3cnnc3)c2C)c(C#N)c1C | -2 | 77* | 36 | / | 0
O=C(NCc1ccc2c(c1)OCO2)c1ccc(S(=O)(=O)N2CCOCC2)cc1 | -1 | -7 | 2 | 5 | -1
C=CCc1ccccc1OCC(O)CN1CCN(c2ccccc2F)CC1 (centres undefined) | 0 | 69* | 6 | / | 3
CCN(CC)CCN1C2=C(C(=O)CC(C)(C)C2)C(c2cccc(F)c2)C2=C1CC(C)(C)CC2=O | 0 | 22 | 20 | 13 | 0
COC(=O)C(C)(C)ONC(=O)Nc1ccccc1Cl | 0 | 21 | -8 | -6 | -2
COc1ccccc1N(Cc1ccccc1)S(=O)(=O)c1cccc(C(=O)Nc2ccccn2)c1 | -1 | / | 35 | -15 | /
Cc1ccc(Cl)cc1N1CCN(C(=O)c2cn(C)c(=O)c3c2c2ccccc2n3C)CC1 | -3 | 55* | 52 | -31 | 1
SMILES | MPTP inh | L major viab | T cruzi inh | Lipid droplet | DTT redox prof
O=S(=O)(NC1CCN(Cc2ccccc2)CC1)c1ccc(F)c(F)c1 | -2 | / | / | / | /
O=C(COc1ccccc1[N+](=O)[O-])N1CCN(c2ccccn2)CC1 | 0 | / | 2 | / | /
CCC(c1nnnn1C1CCCC1)N1CCN(C/C=C/c2ccccc2)CC1 (centres undefined) | 0 | / | / | / | /
O=C(NCC1(c2ccccc2)CCCC1)c1ccccc1Br | 5 | 55* | 5 | -4 | -1
O=C(CNc1cccc([N+](=O)[O-])c1)N/N=C/c1ccc([N+](=O)[O-])o1 | 0 | 100* | 68* | -9 | -2
O=C(Nc1ccccc1)c1cc(S(=O)(=O)N2CCSCC2)ccc1Cl | 0 | 53* | -2 | -9 | 0
COc1ccc(NC(=O)/C(=C/c2cccnc2)NC(=O)c2cccs2)cc1 | -2 | -3 | 12 | -6 | -1
O=[N+]([O-])c1ccc(Cl)c(S(=O)(=O)N2CCCCCC2)c1 | 0 | 15 | 17 | -5 | 0
O=C(/C=C/c1ccccc1)N1CCC(N2CCC(C(=O)N3CCOCC3)CC2)CC1 | -3 | 51* | 4 | 23 | -1
COc1ccccc1NC(=O)CC(=O)CSc1nnc(-c2ccc(C)cc2)n1-c1ccccc1 | 0 | 72* | 10 | -15 | -1
CCOC(=O)C1=C(N)Oc2cc(C)n(CCc3ccc(OC)c(OC)c3)c(=O)c2C1c1cccnc1 (centres undefined) | -7 | 94* | 37 | / | 0

From PubChem
